Source: publication PMC6392825 (ChemistryOpen, 2019)
Converted amounts (≈) assume the structure as drawn.

How the values were obtained:
HT‐29 [1] = assay: Cell growth inhibition, protein content; type: cell-based; conditions: Homo sapiens, HT-29, 72 h, read-out: IC50 SRB
In short: (§1)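 Cell lines from ATCC, grown in DMEM+glutamax with 1% NEAA, 1% P/S and 10% FBS at 37 °C, 10% CO2. Seeded at 20000 cells/well for 24 h, then exposed to test compound (25 mM DMSO stock) for three days. Fixed with cold TCA for 1 h at 4 °C, stained 30 min with 0.4% SRB in 1% acetic acid, dissolved in 10 mM Tris, A490. Triplicate; IC50 given as mean ± SD combined with MTT data (n ≥ 3).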

EA.hy926 [2] = assay: Cell growth inhibition, protein content; type: cell-based; conditions: Homo sapiens, EA.hy 926, 72 h, read-out: IC50 SRB
In short: as §1

Caco‐2 [3] = assay: Intracellular ROS assay; type: cell-based; conditions: for activity at 1 µM / activity at 10 µM: Homo sapiens, Caco-2, read-out: Intracellular ROS, percentage compared to the untreated control cells (ROS/SRB); for change of intracellular ROS in words: Caco‐2, vs untreated control, 10 and 1 μM
In short: (§2)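 Cells seeded at 20000/well and grown 24 h at 37 °C, 10% CO2, then treated with test compound at 10 and 1 μM in serum-free medium. NAC and doxorubicin served as controls. After a PBS wash, cells were loaded with 20 μM DCFH-DA for 30 min, washed, and held 1 h in phenol red-free DMEM. Fluorescence read at ex 485/em 535 nm and normalized to SRB in the same well. Reported as % of untreated control, n ≥ 3, two-tailed t-test with unequal variances.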

HepG2 [4] = assay: Cell growth inhibition, protein content; type: cell-based; conditions: Homo sapiens, HepG2, 72 h, read-out: IC50 SRB
In short: as §1

EA.hy926 [5] = assay: Cytotoxicity, mitochondrial activity; type: cell-based; conditions: Homo sapiens, EA.hy 926, 72 h, read-out: IC50 MTT
In short: (§3)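 Seeded at 20000 cells/well in DMEM and grown 24 h at 37 °C, 10% CO2. Medium was then replaced with serum-free medium holding test compound (25 mM DMSO stock) at various concentrations for 72 h, in triplicate; doxorubicin was the positive control. MTT (5 mg/mL stock in PBS) added for 2 h, formazan dissolved in DMSO, A570. IC50 derived from % surviving cells, reported as mean ± SD combined with SRB data.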

Caco‐2 [6] = assay: Cytotoxicity, mitochondrial activity; type: cell-based; conditions: Homo sapiens, Caco-2, 72 h, read-out: IC50 MTT
In short: as §3

EA.hy926 [7] = assay: Intracellular ROS assay; type: cell-based; conditions: for activity at 1 µM / activity at 10 µM: Homo sapiens, EA.hy 926, read-out: Intracellular ROS, percentage compared to the untreated control cells (ROS/SRB)
In short: as §2

HT‐29 [8] = assay: Intracellular ROS assay; type: cell-based; conditions: for activity at 1 µM / activity at 10 µM: Homo sapiens, HT-29, read-out: Intracellular ROS, percentage compared to the untreated control cells (ROS/SRB); for change of intracellular ROS in words: HT‐29, vs untreated control, 10 and 1 μM
In short: as §2

HT‐29 [9] = assay: Cytotoxicity, mitochondrial activity; type: cell-based; conditions: Homo sapiens, HT-29, 72 h, read-out: IC50 MTT
In short: as §3

HepG2 [10] = assay: Intracellular ROS assay; type: cell-based; conditions: for activity at 1 µM / activity at 10 µM: Homo sapiens, HepG2, read-out: Intracellular ROS, percentage compared to the untreated control cells (ROS/SRB)
In short: as §2

[11] = Chemical antioxidant capacity, FRAP assay
Caco‐2 [12] = assay: Cell growth inhibition, protein content; type: cell-based; conditions: Homo sapiens, Caco-2, 72 h, read-out: IC50 SRB
In short: as §1

HepG2 [13] = assay: Cytotoxicity, mitochondrial activity; type: cell-based; conditions: Homo sapiens, HepG2, 72 h, read-out: IC50 MTT
In short: as §3

[14] = Water solubility, shake flask method, 0.1 M phosphate buffer pH 6.8; type: physicochemical; conditions: 37 °C, pH 6.8, aqueous buffer, thermodynamic from solid
CHO‐K1 = assay: Intracellular ROS assay; type: cell-based, Chinese hamster; conditions: CHO‐K1, vs untreated control, 10 and 1 μM
In short: as §2

Row | Compound | IC50 (HT‐29 [1]) [µM] | IC50 (EA.hy926 [2]) [µM] | activity at 1 µM (Caco‐2 [3]) [%] | activity at 10 µM (Caco‐2 [3]) [%] | IC50 (HepG2 [4]) [µM] | IC50 (EA.hy926 [5]) [µM] | IC50 (Caco‐2 [6]) [µM] | activity at 1 µM (EA.hy926 [7]) [%] | activity at 10 µM (EA.hy926 [7]) [%] | activity at 1 µM (HT‐29 [8]) [%] | activity at 10 µM (HT‐29 [8]) [%] | IC50 (HT‐29 [9]) [µM] | activity at 1 µM (HepG2 [10]) [%] | activity at 10 µM (HepG2 [10]) [%] | FRAP (Trolox equivalent per μM) [11] [Trolox equivalent per μM] | FRAP (curcumin equivalent per μM) [11] | IC50 (Caco‐2 [12]) [µM] | IC50 (HepG2 [13]) [µM] | solubility at 90 min [14] [µM] | solubility at 24 h [14] [µM] | other results
1 | O=C(/C=C(O)/C=C/c1cccs1)/C=C/c1c[nH]c2ccccc12 [3 m, (1E,4Z,6E)‐5‐Hydroxy‐1‐(1H‐indol‐3‐yl)‐7‐(thiophen‐2‐yl)hepta‐1,4,6‐trien‐3‐one] | 4.8 ± 0.3 | 8.6 ± 0.5 | 238 ± 5.5 | 295 ± 11.1 | 10.8 ± 1.6 | 4.4 ± 0.4 | 0.5 ± 0.3 | 344 ± 7.1 | 322 ± 9.6 | 247 ± 15.5 | 337 ± 22 | 6.9 | 318 ± 13.2 | 424 ± 28.4 | 0.10 | 0.09 curcumin equivalent per μM | 5.7 ± 0.2 | 4.7 ± 0.2 | 1.27 (≈ 0.408 µg/mL) | 1.25 (≈ 0.402 µg/mL) | 
2 | COc1cc(/C=C/c2cc(/C=C/c3cccnc3)[nH]n2)ccc1O [4 a, 2‐Methoxy‐4‐{(E)‐2‐[5‐((E)‐2‐(pyridin‐3‐yl)vinyl)‐1H‐pyrazol‐3‐yl]vinyl}phenol] | 24 ± 1.6 | 60.7 ± 0.7 | 79.1 ± 8.8 | 86.7 ± 2 | > 75 | 18.5 ± 1.3 | 53.7 ± 6.1 |  | 97.3 ± 7.3 | 61.3 ± 6.9 | 84.8 ± 3.8 | > 75 | 88.4 ± 6.3 | 83.1 ± 5.5 | 0.57 | 0.55 curcumin equivalent per μM | 18.7 ± 1.2 | 11.2 ± 0.1 | 8.8 ± 0.4 (≈ 2.81 µg/mL) | 7.7 ± 0.7 (≈ 2.46 µg/mL) | change of intracellular ROS in words (Caco‐2 [3]): significantly decreased ROS production; change of intracellular ROS in words (HT‐29 [8]): significantly decreased ROS signal; antioxidant activity in words, FRAP [11]: comparable to ascorbic acid
3 | COc1cc(/C=C/C(=O)CC(=O)/C=C/c2ccc(O)c(OC)c2)ccc1O [Cur, curcumin, reference compound] | 52.3 ± 3.8 | 58.4 ± 4.2 | 131 ± 3.6 | 115 ± 7.2 | 22.1 ± 2.6 | 46.8 ± 0.7 | 47.6 ± 1.5 | 100 ± 7.7 | 97.6 ± 5.7 | 106 ± 8.4 | 86.5 ± 4.5 | 43.4 ± 4.6 | 90.8 ± 12 | 101 ± 8.8 | 1.00 |  | 39.1 ± 0.1 | 25.3 ± 0.9 | 2.7 ± 0.1 (≈ 0.995 µg/mL) |  | 
4 | COc1cccc2c1C(=O)c1c(O)c3c(c(O)c1C2=O)C[C@@](O)(C(=O)CO)C[C@@H]3O[C@H]1C[C@H](N)[C@H](O)[C@H](C)O1 [Dox, doxorubicin, reference compound] | 2.7 ± 0.1 | 3.4 ± 0.4 | 121 ± 9.4 | 112 ± 3.9 | 1.3 ± 0.3 | 4.1 ± 0.1 | 13 ± 0.5 | 108 ± 6.2 | 125 ± 5.1 | 116 ± 1.7 | 126 ± 1.8 | 4.8 ± 0.1 | 100 ± 4.1 | 119 ± 4.2 |  |  | 9.2 ± 0.5 | 1.8 ± 0.1 |  |  | change of intracellular ROS in words (CHO‐K1): significant increase in ROS generation; change of intracellular ROS in words (Caco‐2 [3]): significant increase in ROS generation; change of intracellular ROS in words (EA.hy926 [7]; EA.hy926, vs untreated control, 10 and 1 μM): significant increase in ROS generation; change of intracellular ROS in words (HT‐29 [8]): significant increase in ROS generation; change of intracellular ROS in words (HepG2 [10]; HepG2, vs untreated control, 10 and 1 μM): significant increase in ROS generation
